Experimental data taken from ChEMBL document CHEMBL2057201, “New CD1d agonists: synthesis and biological activity of 6″-triazole-substituted α-galactosyl ceramides” (Bioorg Med Chem Lett, 2012).
The source made the active and inactive calls. The calls are words filed in the database; no cut-off is given here.

Tests used:
iNKT = experiment: Immunomodulatory activity in mouse iNKT DN3A4-1.2 cells assessed as stimulation of IL2 production after 24 hrs by ELISA
Mus musculus [1] = experiment: Immunomodulatory activity in ip dosed C57BL/6 mouse assessed as stimulation of IFNgamma production after 24 hrs; assay type: functional, organism-based
Outline: (§1)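 C57BL/6 mice received the glycolipids by intraperitoneal injection. Cytokines were measured in serum: IL-4 at 2 h and IFN-γ at 24 h after injection.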

Mus musculus [2] = experiment: Immunomodulatory activity in ip dosed C57BL/6 mouse assessed as stimulation of IFNgamma production after 24 hrs
Mus musculus [3] = experiment: Immunomodulatory activity in ip dosed C57BL/6 mouse assessed as stimulation of IL4 production after 2 hrs; assay type: functional, organism-based
Outline: as §1

Mus musculus [4] = experiment: Immunomodulatory activity in ip dosed C57BL/6 mouse assessed as stimulation of IL4 production after 2 hrs

Compound	Activity (iNKT)	Activity (Mus musculus [1])	Activity (Mus musculus [2])	Activity (Mus musculus [3])	Activity (Mus musculus [4])
CCCCCCCCCCCCCCCCCCCCCCCCCC(=O)N[C@@H](CO[C@H]1O[C@H](Cn2nnc3ccccc32)[C@H](O)[C@H](O)[C@H]1O)[C@H](O)[C@H](O)CCCCCCCCCCCCCC	Active				
CCCCCCCCCCCCCCCCCCCCCCCCCC(=O)N[C@@H](CO[C@H]1O[C@H](CN=[N+]=[N-])[C@H](O)[C@H](O)[C@H]1O)[C@H](O)[C@H](O)CCCCCCCCCCCCCC	Active	Active	Active		
CCCCCCCCCCCCCCCCCCCCCCCCCC(=O)N[C@@H](CO[C@H]1O[C@H](Cn2nnc(-c3ccccc3)c2-c2ccccc2)[C@H](O)[C@H](O)[C@H]1O)[C@H](O)[C@H](O)CCCCCCCCCCCCCC	Active				
CCCCCCCCCCCCCCCCCCCCCCCCCC(=O)N[C@@H](CO[C@H]1O[C@H](Cn2cc(COCCOCCOCCOCCOCCOCCOCCOCCOC)nn2)[C@H](O)[C@H](O)[C@H]1O)[C@H](O)[C@H](O)CCCCCCCCCCCCCC	Active	Active	Active	Active	Active
CCCCCCCCCCCCCCCCCCCCCCCCCC(=O)N[C@@H](CO[C@H]1O[C@H](Cn2nncc2-c2ccccc2)[C@H](O)[C@H](O)[C@H]1O)[C@H](O)[C@H](O)CCCCCCCCCCCCCC	Active			Active	Active
CCCCCCCCCCCCCCCCCCCCCCCCCC(=O)N[C@@H](CO[C@H]1O[C@H](Cn2cc(CCCCCCCC)nn2)[C@H](O)[C@H](O)[C@H]1O)[C@H](O)[C@H](O)CCCCCCCCCCCCCC	Active	Active	Active	Active	Active
CCCCCCCCCCCCCCCCCCCCCCCCCC(=O)N[C@@H](CO[C@H]1O[C@H](Cn2cc(CCCCCCCCCCCC)nn2)[C@H](O)[C@H](O)[C@H]1O)[C@H](O)[C@H](O)CCCCCCCCCCCCCC		Active	Active	Active	Active
CCCCCCCCCCCCCCCCCCCCCCCCCC(=O)N[C@@H](CO[C@H]1O[C@H](Cn2cc(-c3ccccc3)nn2)[C@H](O)[C@H](O)[C@H]1O)[C@H](O)[C@H](O)CCCCCCCCCCCCCC	Active				
